“And” between values parts separate entries of the source, which are not always exact repeats. Equal values may be shown once.
Tested on: Fibroblast
Test: Multiplex assay against human fibroblast
Format: toxicity, cell-based
Procedure, shortened: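 On a CQ1 microscope at 37°C and 5% CO2, live cells were imaged after compound addition. They had been stained at seeding with Hoechst33342, BioTracker Green Microtubule Cytoskeleton Dye, MitoTracker Red and Annexin V Alexa Fluor 680. CellPathfinder machine-learning gating assigned cells to Hoechst high-intensity objects or normal cells, normal cells to healthy, pyknosed or fragmented nuclei, and pyknosed cells to mitotic or apoptotic. Tubulin, mitochondrial-mass and membrane-permeability phenotypes are per cents of healthy-nucleus cells.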

[1] = 12 h, 1 µM, compound concentration 1 uM, replicate 1
[2] = 12 h, 1 µM, compound concentration 1 uM, replicate 2
[3] = 12 h, 10 µM, compound concentration 10 uM, replicate 1
[4] = 12 h, 10 µM, compound concentration 10 uM, replicate 2
[5] = 24 h, 1 µM, compound concentration 1 uM, replicate 1
[6] = 24 h, 1 µM, compound concentration 1 uM, replicate 2
[7] = 24 h, 10 µM, compound concentration 10 uM, replicate 1
[8] = 24 h, 10 µM, compound concentration 10 uM, replicate 2
[9] = 48 h, 10 µM, compound concentration 10 uM, replicate 1
[10] = 48 h, 10 µM, compound concentration 10 uM, replicate 2

Structure (SMILES): CC(C)Oc1ccc(C(=O)N[C@H](CNC(=O)CN(C)C)Cc2ccc(-c3cn4cccc([C@H](C)O)c4n3)cc2)cc1Cl [GSK-923295A]
- Population Apoptotic (%) [1]: 71%
- Population Fragmented Nuclei (%) [1]: 32%
- Population Healthy Nuclei (%) [1]: 48%
- Population Hoechst High Intensity Objects (%) [1]: 12%
- Population Membrane Permeable-Phenotype (%) [1]: 9%
- Population Mitochondria Different-Phenotype (%) [1]: 5%
- Population Mitotic Cells (%) [1]: 28%
- Population Normal (%) [1]: 87%
- Population Pyknosed Nuclei (%) [1]: 18%
- Population Tubulin-Different-Phenotype (%) [1]: 20%
- Total Cell Count [1]: 256
- Population Apoptotic (%) [2]: 100%
- Population Fragmented Nuclei (%) [2]: 49%
- Population Healthy Nuclei (%) [2]: 43%
- Population Hoechst High Intensity Objects (%) [2]: 31%
- Population Mitochondria Different-Phenotype (%) [2]: 31%
- Population Mitotic Cells (%) [2]: 0%
- Population Normal (%) [2]: 68%
- Population Pyknosed Nuclei (%) [2]: 7%
- Population Tubulin-Different-Phenotype (%) [2]: 40%
- Total Cell Count [2]: 74
- Population Apoptotic (%) [3]: 53% and 65%
- Population Fragmented Nuclei (%) [3]: 34% and 27%
- Population Healthy Nuclei (%) [3]: 34% and 50%
- Population Hoechst High Intensity Objects (%) [3]: 30% and 28%
- Population Mitochondria Different-Phenotype (%) [3]: 11% and 7%
- Population Mitotic Cells (%) [3]: 46% and 34%
- Population Normal (%) [3]: 69% and 71%
- Population Pyknosed Nuclei (%) [3]: 30% and 21%
- Population Tubulin-Different-Phenotype (%) [3]: 82% and 59%
- Population Apoptotic (%) [4]: 75% and 30%
- Population Healthy Nuclei (%) [4]: 28% and 73%
- Population Membrane Permeable-Phenotype (%) [4]: 42% and 30%
- Population Mitotic Cells (%) [4]: 25% and 69%
- Population Normal (%) [4]: 65% and 97%
- Population Pyknosed Nuclei (%) [4]: 16% and 17%
- Population Tubulin-Different-Phenotype (%) [4]: 92% and 100%
- Total Cell Count [4]: 75 and 76
- Population Apoptotic (%) [5]: 65%
- Population Fragmented Nuclei (%) [5]: 27%
- Population Healthy Nuclei (%) [5]: 58%
- Population Hoechst High Intensity Objects (%) [5]: 18%
- Population Membrane Permeable-Phenotype (%) [5]: 6%
- Population Mitochondria Different-Phenotype (%) [5]: 7%
- Population Mitotic Cells (%) [5]: 34%
- Population Normal (%) [5]: 81%
- Population Pyknosed Nuclei (%) [5]: 14%
- Population Tubulin-Different-Phenotype (%) [5]: 10%
- Total Cell Count [5]: 266
- Population Apoptotic (%) [6]: 100%
- Population Fragmented Nuclei (%) [6]: 58%
- Population Healthy Nuclei (%) [6]: 34%
- Population Hoechst High Intensity Objects (%) [6]: 26%
- Population Membrane Permeable-Phenotype (%) [6]: 10%
- Population Mitochondria Different-Phenotype (%) [6]: 15%
- Population Mitotic Cells (%) [6]: 0%
- Population Normal (%) [6]: 73%
- Population Pyknosed Nuclei (%) [6]: 6%
- Population Tubulin-Different-Phenotype (%) [6]: 25%
- Total Cell Count [6]: 79
- Population Apoptotic (%) [7]: 64% and 60%
- Population Fragmented Nuclei (%) [7]: 34% and 27%
- Population Healthy Nuclei (%) [7]: 44% and 54%
- Population Hoechst High Intensity Objects (%) [7]: 34% and 39%
- Population Membrane Permeable-Phenotype (%) [7]: 26% and 10%
- Population Mitochondria Different-Phenotype (%) [7]: 26% and 11%
- Population Mitotic Cells (%) [7]: 35% and 39%
- Population Normal (%) [7]: 65% and 60%
- Population Pyknosed Nuclei (%) [7]: 20% and 17%
- Population Tubulin-Different-Phenotype (%) [7]: 76% and 61%
- Population Apoptotic (%) [8]: 75% and 35%
- Population Healthy Nuclei (%) [8]: 35% and 64%
- Population Mitochondria Different-Phenotype (%) [8]: 96%
- Population Mitotic Cells (%) [8]: 25% and 65%
- Population Normal (%) [8]: 50% and 97%
- Population Pyknosed Nuclei (%) [8]: 9% and 24%
- Population Tubulin-Different-Phenotype (%) [8]: 73% and 100%
- Total Cell Count [8]: 83 and 72
- Population Apoptotic (%) [9]: 71%
- Population Fragmented Nuclei (%) [9]: 35%
- Population Healthy Nuclei (%) [9]: 50%
- Population Hoechst High Intensity Objects (%) [9]: 46%
- Population Membrane Permeable-Phenotype (%) [9]: 11%
- Population Mitochondria Different-Phenotype (%) [9]: 7%
- Population Mitotic Cells (%) [9]: 28%
- Population Normal (%) [9]: 53%
- Population Pyknosed Nuclei (%) [9]: 13%
- Population Tubulin-Different-Phenotype (%) [9]: 65%
- Total Cell Count [9]: 96
- Population Apoptotic (%) [10]: 57%
- Population Fragmented Nuclei (%) [10]: 32%
- Population Healthy Nuclei (%) [10]: 55%
- Population Hoechst High Intensity Objects (%) [10]: 35%
- Population Membrane Permeable-Phenotype (%) [10]: 9%
- Population Mitochondria Different-Phenotype (%) [10]: 6%
- Population Mitotic Cells (%) [10]: 42%
- Population Normal (%) [10]: 64%
- Population Pyknosed Nuclei (%) [10]: 11%
- Population Tubulin-Different-Phenotype (%) [10]: 71%
- Total Cell Count [10]: 281

Source: ChEMBL document CHEMBL4689842, “EUbOPEN Chemogenomics Library wave 1” (2021)
